Assay results published in ChEMBL document CHEMBL4130446, “Environmentally Friendly Procedure Based on Supercritical Fluid Chromatography and Tandem Mass Spectrometry Molecular Networking for the Discovery of Potent Antiviral Compounds from Euphorbia semiperfoliata” (J Nat Prod, 2017).

Key:
[1] = Selectivity index, ratio of CC50 for African green monkey Vero cells to EC50 for Chikungunya virus Indian ocean strain 899 infected in African green monkey Vero cells; format: toxicity; settings: read-out: Ratio CC50/EC50
In short: (§1)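 Selectivity index is CC50 divided by EC50: Vero CC50 over CHIKV EC50, or MT-2 CC50 over NL4.3-Ren EC50 (HIV). Inputs are in μM unless stated otherwise.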

[2] = Cytotoxicity against human MT2 cells by Celltiter-Glo assay; format: cell-based
Chikungunya virus = assay: Antiviral activity against Chikungunya virus Indian ocean strain 899 infected in African green monkey Vero cells assessed as reduction in virus-induced cytopathic effect by MTS assay; format: functional, organism-based; settings: Indian ocean 899, Vero
[3] = system: Human immunodeficiency virus; assay: Antiviral activity against HIV NL4.3 harboring renilla luciferase infected in human MT2 cells pretreated for 2 hrs followed by viral infection measured after 48 to 96 hrs post infection by luciferase reporter gene assay; format: functional, organism-based; settings: Human immunodeficiency virus 1, NL4.3, MT2
In short: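 Recombinant NL4.3-Ren virus assay in MT-2 cells. EC50 is given in μM unless stated otherwise.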

[4] = Cytotoxicity against African green monkey Vero cells assessed as morphological changes by microscopic method; format: cell-based; settings: chlorocebus sabaeus
[5] = Selectivity index, ratio of CC50 for human MT2 cells to EC50 for HIV NL4.3 harboring renilla luciferase infected in human MT2 cells; format: toxicity, cell-based; settings: read-out: Ratio CC50/EC50; in short: as §1

Structure (SMILES) | selectivity ratio [1] | CC50 [2] [µM] | EC50 (Chikungunya virus) [µM] | EC50 [3] [µM] | CC50 [4] [µM] | selectivity ratio [5]
C/C=C(\C)C(=O)O[C@@H]1[C@@H](C)[C@]2(O)[C@@H]3C=C(C)C(=O)[C@@H]3CC(CO)=C[C@H]2[C@@H]2C(C)(C)[C@]12OC(=O)C(C)C | 7 | > 50 | 17 | 4.19 | 116 | > 12
C/C=C(\C)C(=O)O[C@@H]1[C@@H](C)[C@]2(O)[C@@H]3C=C(C)C(=O)[C@H]3CC(CO)=C[C@H]2[C@@H]2C(C)(C)[C@]12OC(=O)C(C)C | 25 | > 50 | 1 | 0.013 | 20 | > 3920
C/C=C(\C)C(=O)O[C@@H]1[C@@H](C)[C@]2(O)[C@@H]3C=C(C)C(=O)[C@H]3CC(C)=C[C@H]2[C@@H]2C(C)(C)[C@]12OC(=O)C(C)C |  | > 50 |  |  | 154 | 
C=C1[C@H](OC(C)=O)[C@@H](OC(C)=O)[C@@H](OC(C)=O)C(C)(C)/C=C/[C@@H](C)C(=O)[C@@]2(OC(C)=O)C[C@@](C)(OC(C)=O)[C@H](OC(C)=O)[C@@H]2[C@H]1OC(C)=O | > 10 |  | 13.8 |  | > 144 | 
CC(=O)O[C@@H]1[C@@H](C)[C@]2(O)[C@@H]3C=C(C)C(=O)[C@H]3CC(CO)=C[C@H]2[C@@H]2C(C)(C)[C@]12OC(=O)C(C)C | 390 | > 50 | 0.44 | 0.054 | 172 | > 919
C=C1[C@H](OC(C)=O)[C@@H](O)[C@@H](OC(C)=O)C(C)(C)/C=C/[C@@H](C)C(=O)[C@@]2(OC(C)=O)C[C@@](C)(OC(C)=O)[C@H](OC(C)=O)[C@@H]2[C@H]1OC(C)=O |  |  | > 153 |  |  | 
CCCCCCCCCCCCCC(=O)O[C@@H]1[C@@H](C)[C@@]2(O)[C@@H](C=C(CO)C[C@]3(O)C(=O)C(C)=C[C@@H]23)[C@@H]2C(C)(C)[C@]12OC(C)=O [PHORBOL MYRISTATE ACETATE] | 1960 |  |  |  |  | 
CC(=O)O[C@@]12C[C@@H](C)[C@@]3(O)[C@@H](C=C(CO)C[C@]4(O)C(=O)C(C)=C[C@@H]34)[C@@H]1C2(C)C [PROSTRATIN] | 30 | > 50 |  | 0.226 |  | > 22
